Measured values taken from ChEMBL document CHEMBL1130234 (J Med Chem, 1997).

Assays:
HaCaT [1] = test: Antiproliferative (inhibition of cell growth) activity against HaCaT cells (human keratinocyte line); assay type: functional, cell-based
Outline: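 HaCaT human keratinocytes treated for 48 h. Proliferation assessed by directly counting dispersed cells under a phase-contrast microscope; N = 3, significance versus control at P < 0.01.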

[2] = target: T1, Arachidonate 5-lipoxygenase (Bos taurus, UniProt Q9BEG3); test: 5-LO inhibitory activity was determined by inhibition of LTB4 biosynthesis in bovine polymorphonuclear leukocytes (PMNL); assay type: functional, cell-based
T1 sequence (Q9BEG3 whole entry): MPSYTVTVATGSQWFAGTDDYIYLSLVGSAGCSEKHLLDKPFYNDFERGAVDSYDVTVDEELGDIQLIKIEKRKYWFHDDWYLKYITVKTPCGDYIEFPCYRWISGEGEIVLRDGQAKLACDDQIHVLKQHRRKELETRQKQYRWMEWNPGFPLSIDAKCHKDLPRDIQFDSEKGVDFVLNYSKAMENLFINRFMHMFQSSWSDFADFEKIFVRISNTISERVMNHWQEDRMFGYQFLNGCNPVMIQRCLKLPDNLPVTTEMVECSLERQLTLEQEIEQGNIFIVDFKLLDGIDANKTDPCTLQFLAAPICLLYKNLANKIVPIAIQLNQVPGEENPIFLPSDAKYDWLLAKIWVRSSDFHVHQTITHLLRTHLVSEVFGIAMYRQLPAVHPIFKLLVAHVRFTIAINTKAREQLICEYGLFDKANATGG
Outline: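 LTB4 biosynthesis measured in bovine polymorphonuclear leukocytes, with NDGA as the standard inhibitor; N = 3 or more, significance versus control at P < 0.01.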

[3] = Partition coefficient (logP); assay type: physicochemical; conditions: octanol/water
[4] = Antioxidant potential was assessed from reducing activity against 2,2,di-phenyl-1-picrylhydrazyl.
HaCaT [5] = test: Cytotoxic activity (2 uM) was measured by the amount of LDH (mU) release in HaCaT cells.; assay type: functional, Homo sapiens
Outline: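 HaCaT cells exposed to test compound at 2 μM; LDH activity (mU) released into the culture medium measured and compared with vehicle control; N = 3.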

| Structure (SMILES) | IC50 (HaCaT [1]) | IC50 [2] | logP [3] | kDPPH [4] | LDH (HaCaT [5]) |
| --- | --- | --- | --- | --- | --- |
| O=C1c2c(O)cccc2C(OCc2ccccc2)c2cccc(O)c21 | 3.8 µM | > 30 µM | 4.25 | – | – |
| O=C1c2cccc(Cl)c2Cc2c(Cl)cccc21 | 2.1 µM | – | 5.05 | 3.4 M⁻¹ s⁻¹ | – |
| CCCCC(=O)C1c2cccc(O)c2C(=O)c2c(O)cccc21 | 4.4 µM | > 30 µM | 4.12 | 7 M⁻¹ s⁻¹ | 214 mU |
| Nc1cccc2c1Cc1ccccc1C2=O | > 5 µM | 20 µM | 2.46 | 15.3 M⁻¹ s⁻¹ | – |
| CC(=O)Oc1cccc2c1C(=O)c1c(O)cccc1C2 | 0.8 µM | 6 µM | 3.25 | 16.1 M⁻¹ s⁻¹ | 243 mU |
| O=CC1c2cccc(O)c2C(=O)c2c(O)cccc21 | 1.9 µM | – | 2.79 | < 2 M⁻¹ s⁻¹ | 124 mU |
| COC1c2cccc(O)c2C(=O)c2c(O)cccc21 | 1.1 µM | > 30 µM | 3.96 | – | 146 mU |
| O=C1c2c(O)cccc2Cc2cccc(O)c21 [ANTHRALIN] | – | – | – | 24.2 M⁻¹ s⁻¹ | 294 mU |
| Cc1cc(O)c2c(=O)c3c(O)cc(O)c4c5c(O)cc(O)c6c(=O)c7c(O)cc(C)c8c1c2c(c34)c(c78)c65 [HYPERICIN] | 1.7 µM | > 30 µM | 5.02 | 3.66 M⁻¹ s⁻¹ | 159 mU |
| O=C1C=CC(=O)c2c(O)ccc(O)c21 [NAPHTHAZALIN] | 0.7 µM | – | 3.7 | 41.5 M⁻¹ s⁻¹ | 247 mU |
| O=C1c2cccc(O)c2Cc2c(O)cccc21 | > 5 µM | 4 µM | 2.17 | < 2 M⁻¹ s⁻¹ | 144 mU |
| O=C1c2cccc(OCc3ccccc3)c2Cc2c(OCc3ccccc3)cccc21 | > 5 µM | – | 5.73 | 3.2 M⁻¹ s⁻¹ | – |
| c1ccc2c(c1)Cc1ccccc1C2 | > 5 µM | > 30 µM | 4.06 | – | – |
| COc1cccc2c1Cc1c(OC)cccc1C2=O | > 5 µM | 8 µM | 3.68 | < 2 M⁻¹ s⁻¹ | 137 mU |
| CC(C)=CCc1c(C)cc(O)c2c1Cc1c(CC=C(C)C)c(O)cc(O)c1C2=O | > 5 µM | 25 µM | 6.56 | 8.2 M⁻¹ s⁻¹ | – |
| CC(=O)Oc1cccc2c1C(=O)c1c(cccc1OC(C)=O)C2 | 0.7 µM | 9 µM | 2.4 | 3.6 M⁻¹ s⁻¹ | 314 mU |
| O=C1c2c(O)cccc2C(SCc2ccccc2)c2cccc(O)c21 | – | > 30 µM | 4.87 | > 100 M⁻¹ s⁻¹ | – |
| N#Cc1ccc2c(c1O)C(=O)c1c(O)cccc1C2 | 4.2 µM | 8 µM | 3.16 | > 100 M⁻¹ s⁻¹ | – |
| c1ccc2cc3ccccc3cc2c1 | > 5 µM | > 30 µM | – | – | 131 mU |

| Structure (SMILES) | IC50 (HaCaT [1]) | IC50 [2] | logP [3] | kDPPH [4] | LDH (HaCaT [5]) |
| --- | --- | --- | --- | --- | --- |
| O=C1c2c(O)cccc2C(Cc2ccccc2)c2cccc(O)c21 | > 5 µM | > 30 µM | 4.5 | < 2 M⁻¹ s⁻¹ | 135 mU |
| COc1cccc2c1C(=O)c1c(cccc1OC)C2 | > 5 µM | > 30 µM | 3.88 | – | 144 mU |
| Nc1cccc2c1C(=O)c1ccccc1C2 | > 5 µM | 28 µM | 2.45 | 50.5 M⁻¹ s⁻¹ | – |
| CCC1c2cccc(O)c2C(=O)c2c(O)cccc21 | > 5 µM | > 30 µM | 4.37 | < 2 M⁻¹ s⁻¹ | 161 mU |
| O=C(c1ccccc1)c1cccc2c1C(=O)c1c(O)cccc1C2 | 4.3 µM | 27 µM | 3.99 | 39.6 M⁻¹ s⁻¹ | – |
| O=C1c2c(O)cccc2C(Br)c2cccc(O)c21 | > 5 µM | > 30 µM | 3.94 | 12.7 M⁻¹ s⁻¹ | – |
| O=C1c2c(O)cccc2Cc2cc(CO)cc(O)c21 | 0.7 µM | 30 µM | 3.37 | 20.1 M⁻¹ s⁻¹ | 376 mU |
| CC(C)=CCc1c(C)c(CC=C(C)C)c2c(c1O)C(=O)c1c(O)cc(O)c(CC=C(C)C)c1C2 [HARUNGANOL B] | > 5 µM | > 30 µM | 8.01 | 3.1 M⁻¹ s⁻¹ | – |
| O=C1c2c(Cl)cccc2Cc2cccc(Cl)c21 | > 5 µM | 4 µM | 3.51 | < 2 M⁻¹ s⁻¹ | – |
| COc1cccc2c1Cc1c(O)cccc1C2=O | > 5 µM | – | 2.6 | < 2 M⁻¹ s⁻¹ | 141 mU |
| CC(=O)C1c2cccc(O)c2C(=O)c2c(O)cccc21 | 2.6 µM | 18 µM | 3.49 | 17.6 M⁻¹ s⁻¹ | 317 mU |
| O=C1c2c(O)cccc2C(C(=O)c2ccccc2)c2cccc(O)c21 | > 5 µM | – | 3.81 | – | – |
| Cc1ccc2c(c1O)C(=O)c1c(O)cccc1C2 | 1.5 µM | > 30 µM | 4.99 | 17.2 M⁻¹ s⁻¹ | 126 mU |
| CN(C)C=C1c2cccc(O)c2C(=O)c2c(O)cccc21 | 2.1 µM | 21 µM | 3.18 | 16.2 M⁻¹ s⁻¹ | – |
| Cc1cc(O)c2c(c1)Cc1cc(O)cc(O)c1C2=O [EMODIN ANTHRONE] | > 5 µM | – | 3.9 | 21.4 M⁻¹ s⁻¹ | 114 mU |
| N=C1c2c(O)cccc2Cc2cccc(O)c21 | 0.5 µM | > 30 µM | 4.72 | 2.7 M⁻¹ s⁻¹ | 137 mU |
| O=C1c2cccc(O)c2Cc2cccc(O)c21 | 4.3 µM | – | 3.51 | 13.5 M⁻¹ s⁻¹ | 191 mU |
| COc1cccc2c1C(=O)c1c(O)cccc1C2 | 3.1 µM | – | 3.44 | 4.6 M⁻¹ s⁻¹ | 179 mU |
| O=C1c2ccccc2Cc2cccc(O)c21 | > 5 µM | 13 µM | 3.99 | 9.6 M⁻¹ s⁻¹ | 170 mU |

| Structure (SMILES) | IC50 (HaCaT [1]) | IC50 [2] | logP [3] | kDPPH [4] | LDH (HaCaT [5]) |
| --- | --- | --- | --- | --- | --- |
| Cc1cc(O)c2c(c1)Cc1cccc(O)c1C2=O | 1.5 µM | > 30 µM | 4.8 | 15.3 M⁻¹ s⁻¹ | 211 mU |
| O=C1c2c(O)cccc2C([C@@H]2O[C@H](CO)[C@@H](O)[C@H](O)[C@H]2O)c2cc(CO)cc(O)c21 (some centres not stated) [ALOIN] | > 5 µM | > 30 µM | 1.83 | < 2 M⁻¹ s⁻¹ | – |
| O=C(O)c1cc(O)c2c(c1)Cc1cccc(O)c1C2=O | > 5 µM | 3 µM | 2.96 | > 100 M⁻¹ s⁻¹ | – |
| O=C1c2c(O)cccc2C(C2c3cccc(O)c3C(=O)c3c(O)cccc32)c2cccc(O)c21 | 0.6 µM | > 30 µM | 5.01 | < 1 M⁻¹ s⁻¹ | 263 mU |
| O=C1C=CC(=O)c2c(O)cccc21 [JUGLONE] | 0.8 µM | 17 µM | – | 6.6 M⁻¹ s⁻¹ | 384 mU |
| Oc1cccc(O)c1O [PYROGALLOL] | > 5 µM | 4 µM | 1.19 | > 100 M⁻¹ s⁻¹ | – |
| O=C1c2c(O)cccc2C(O)c2cccc(O)c21 | > 5 µM | > 30 µM | 2.91 | < 2 M⁻¹ s⁻¹ | – |
| O=C(c1ccccc1O)c1ccccc1O [2,2'-DIHYDROXYBENZPHENONE] | > 5 µM | > 30 µM | 2.66 | 2.1 M⁻¹ s⁻¹ | – |
| COC(=O)c1cc(O)c2c(c1)Cc1cccc(O)c1C2=O | 0.7 µM | > 30 µM | 4.54 | > 100 M⁻¹ s⁻¹ | 340 mU |
| O=C1c2ccccc2Cc2ccc(O)c(O)c21 | 1.9 µM | 4 µM | 3.19 | 41.5 M⁻¹ s⁻¹ | – |
| O=Cc1ccc2c(c1O)C(=O)c1c(O)cccc1C2 | > 5 µM | 6 µM | 4.06 | > 100 M⁻¹ s⁻¹ | – |
| CCSC1c2cccc(O)c2C(=O)c2c(O)cccc21 | – | > 30 µM | 2.97 | > 100 M⁻¹ s⁻¹ | – |
| CCC(=O)c1ccc2c(c1O)C(=O)c1c(O)cccc1C2 | 3.3 µM | – | 4.59 | > 100 M⁻¹ s⁻¹ | – |
| O=C1c2ccccc2Cc2ccccc21 [ANTHRONE] | > 5 µM | 2 µM | 3.46 | < 2 M⁻¹ s⁻¹ | 165 mU |
| CCCCc1ccc2c(c1O)C(=O)c1c(O)cccc1C2 | > 5 µM | > 30 µM | 5.89 | 6.5 M⁻¹ s⁻¹ | – |
| O=C1c2c(O)cccc2C(Cc2ccccc2)(Cc2ccccc2)c2cccc(O)c21 | > 5 µM | > 30 µM | 4.33 | < 2 M⁻¹ s⁻¹ | 167 mU |
| O=C1c2cccc(O)c2C(=O)c2c(O)cccc21 [DANTHRON] | > 5 µM | > 30 µM | 4.16 | < 2 M⁻¹ s⁻¹ | 170 mU |
| O=C1c2ccccc2Cc2c1ccc(O)c2O | > 5 µM | 4 µM | 3.81 | > 100 M⁻¹ s⁻¹ | 144 mU |
